{"source": "paper PMC9044819", "about": "(RSC Advances, 2021)", "key": {"Human VEGFR-2": {"molecular_target": "Human VEGFR-2 (Homo sapiens, UniProt P35968)", "sequence (P35968 20-1356)": "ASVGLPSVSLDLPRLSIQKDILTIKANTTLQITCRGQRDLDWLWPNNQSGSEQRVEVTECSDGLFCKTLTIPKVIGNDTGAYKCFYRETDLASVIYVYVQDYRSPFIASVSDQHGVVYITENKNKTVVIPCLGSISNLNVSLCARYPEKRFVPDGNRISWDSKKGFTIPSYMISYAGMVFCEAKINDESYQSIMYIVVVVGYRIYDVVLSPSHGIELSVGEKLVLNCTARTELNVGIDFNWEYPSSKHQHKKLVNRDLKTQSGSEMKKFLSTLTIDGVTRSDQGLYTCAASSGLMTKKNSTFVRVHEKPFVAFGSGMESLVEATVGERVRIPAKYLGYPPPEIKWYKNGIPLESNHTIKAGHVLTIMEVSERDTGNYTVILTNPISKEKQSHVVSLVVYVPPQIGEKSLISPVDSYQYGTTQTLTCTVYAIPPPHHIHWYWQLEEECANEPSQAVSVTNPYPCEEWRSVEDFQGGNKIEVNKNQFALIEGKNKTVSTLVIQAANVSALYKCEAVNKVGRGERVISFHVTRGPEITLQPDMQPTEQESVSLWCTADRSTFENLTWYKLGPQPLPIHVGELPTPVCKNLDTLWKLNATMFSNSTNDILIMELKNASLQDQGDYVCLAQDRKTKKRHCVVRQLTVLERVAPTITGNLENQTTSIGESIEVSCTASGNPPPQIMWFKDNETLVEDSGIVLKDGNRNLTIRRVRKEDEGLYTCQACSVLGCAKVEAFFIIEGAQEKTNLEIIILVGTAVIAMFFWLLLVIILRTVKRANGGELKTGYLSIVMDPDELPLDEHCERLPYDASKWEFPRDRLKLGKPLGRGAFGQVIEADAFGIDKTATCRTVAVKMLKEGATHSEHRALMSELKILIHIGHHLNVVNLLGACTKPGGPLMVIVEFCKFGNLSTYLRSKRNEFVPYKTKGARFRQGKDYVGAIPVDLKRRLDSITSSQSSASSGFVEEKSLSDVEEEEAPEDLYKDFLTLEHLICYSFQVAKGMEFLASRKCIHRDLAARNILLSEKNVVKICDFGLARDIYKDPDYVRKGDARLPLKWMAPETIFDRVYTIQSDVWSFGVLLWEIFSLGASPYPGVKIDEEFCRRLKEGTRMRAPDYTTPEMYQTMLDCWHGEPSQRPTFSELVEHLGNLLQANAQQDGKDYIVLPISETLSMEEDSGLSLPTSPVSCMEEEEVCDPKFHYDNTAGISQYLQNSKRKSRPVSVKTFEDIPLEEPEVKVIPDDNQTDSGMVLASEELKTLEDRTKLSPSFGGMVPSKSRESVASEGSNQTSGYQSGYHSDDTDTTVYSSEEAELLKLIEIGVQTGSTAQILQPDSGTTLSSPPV", "test": "In vitro VEGFR-2 assay", "assay_type": "biochemical"}, "BAX": {"tested_on": "BAX", "test": "Western blot, BAX expression in HepG-2", "assay_type": "cell-based, human", "outline": "(§1)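 HepG-2 cells exposed 24 h to test compound at 2.3 μM, then probed by western blot for BAX, Bcl-2, active caspase-9 and active caspase-3. Each band is normalized to β-actin and expressed relative to control, and the BAX/Bcl-2 ratio is also tabulated. Values are mean ± SEM of three independent experiments, with significance flagged at p < 0.05, 0.01 and 0.001.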"}, "BAX/Bcl-2 ratio": {"tested_on": "BAX/Bcl-2 ratio", "test": "Western blot, BAX/Bcl-2 ratio in HepG-2", "assay_type": "cell-based, human", "settings": "HepG-2 treated 24 h, 2.3 μM; control 1.00; mean ± SEM", "outline": "as §1"}, "HepG-2 cells": {"tested_on": "HepG-2 cells", "test": "Cell cycle analysis", "assay_type": "cell-based, human", "settings": "HepG-2, 17b 2.3 μM"}, "caspase-9": {"tested_on": "caspase-9", "test": "Western blot, active caspase-9 in HepG-2", "assay_type": "cell-based, human", "outline": "as §1"}, "Bcl-2": {"tested_on": "Bcl-2", "test": "Western blot, Bcl-2 expression in HepG-2", "assay_type": "cell-based, human", "outline": "as §1"}, "caspase-3": {"tested_on": "caspase-3", "test": "Western blot, active caspase-3 in HepG-2", "assay_type": "cell-based, human", "outline": "as §1"}, "primary rat hepatocytes": {"tested_on": "primary rat hepatocytes", "test": "In vitro cytotoxicity against normal hepatic cells", "assay_type": "cell-based", "settings": "HepG-2 vs primary rat hepatocytes"}, "MCF-7": {"tested_on": "MCF-7", "test": "cells", "assay_type": "cell-based, human"}, "HepG-2": {"tested_on": "HepG-2", "test": "MTT anti-proliferative assay, HepG-2", "assay_type": "cell-based, human"}, "[1]": {"settings": "HepG-2 treated 24 h, 2.3 μM, control 1.00, mean ± SEM"}}, "note": "Values joined by “and” are separate entries in the source; they are usually repeats but may differ in a detail not shown here. Equal values may be shown once. Read-outs that look alike come from different tables or passages of the source.", "data": [{"molecule": "CCCCNC(=O)c1ccc(NC(=O)CSc2nc3ccccc3nc2C)cc1", "note": "[Compound 15a, N-Butyl-4-(2-((3-methylquinoxalin-2-yl)thio)acetamido)benzamide]", "values": [{"measurement": "IC50", "setting": "Human VEGFR-2", "result": "23.1 ± 0.8", "unit": "nM"}]}, {"molecule": "Cc1nc2ccccc2nc1SCC(=O)Nc1ccc(C(=O)Nc2cccc(Cl)c2)cc1", "note": "[Compound 15b, N-(3-Chlorophenyl)-4-(2-((3-methylquinoxalin-2-yl)thio)acetamido)benzamide]", "values": [{"measurement": "IC50", "setting": "Human VEGFR-2", "result": "3.4 ± 0.2", "unit": "nM"}]}, {"molecule": "Cc1nc2ccccc2nc1SCC(=O)Nc1ccc(C(=O)Nc2ccc(O)cc2)cc1", "note": "[Compound 15c, N-(4-Hydroxyphenyl)-4-(2-((3-methylquinoxalin-2-yl)thio)acetamido)benzamide]", "values": [{"measurement": "IC50", "setting": "Human VEGFR-2", "result": "27.8 ± 1.2", "unit": "nM"}]}, {"molecule": "Cc1nc2ccccc2nc1SCC(=O)Nc1ccc(C(=O)Nc2ccc([N+](=O)[O-])cc2O)cc1", "note": "[Compound 15d, N-(2-Hydroxy-4-nitrophenyl)-4-(2-((3-methylquinoxalin-2-yl)thio)acetamido)benzamide]", "values": [{"measurement": "IC50", "setting": "Human VEGFR-2", "result": "31.5 ± 1.3", "unit": "nM"}]}, {"molecule": "Cc1nc2ccccc2nc1SCC(=O)Nc1ccc(C(=O)NNC(=O)c2ccccc2O)cc1", "note": "[Compound 16, N-(4-(2-(2-Hydroxybenzoyl)hydrazine-1-carbonyl)phenyl)-2-((3-methylquinoxalin-2-yl)thio)acetamide]", "values": [{"measurement": "IC50", "setting": "Human VEGFR-2", "result": "18.5 ± 0.8", "unit": "nM"}]}, {"molecule": "CCCCNC(=O)c1ccc(NC(=O)Cn2c(=O)c(C)nc3ccccc32)cc1", "note": "[Compound 17a, N-Butyl-4-(2-(3-methyl-2-oxoquinoxalin-1(2H)-yl)acetamido)benzamide]", "values": [{"measurement": "IC50", "setting": "Human VEGFR-2", "result": "11.2 ± 0.4", "unit": "nM"}]}, {"molecule": "Cc1nc2ccccc2n(CC(=O)Nc2ccc(C(=O)Nc3cccc(Cl)c3)cc2)c1=O", "note": "[Compound 17b, N-(3-Chlorophenyl)-4-(2-(3-methyl-2-oxoquinoxalin-1(2H)-yl)acetamido)benzamide]", "values": [{"measurement": "boost of BAX level", "setting": "BAX; HepG-2, 2.3 μM", "result": "approximately 4 fold"}, {"measurement": "Protein expression (normalized to β-actin) BAX", "setting": "BAX; [1]", "result": "4.21 ± 0.60"}, {"measurement": "Protein expression (normalized to β-actin) BAX/Bcl-2 ratio", "setting": "BAX/Bcl-2 ratio", "result": "9.30 ± 2.66"}, {"measurement": "Cell cycle analysis (%) % G1", "setting": "HepG-2 cells", "result": "40.03 ± 2.82", "unit": "%"}, {"measurement": "Cell cycle analysis (%) % G2/M", "setting": "HepG-2 cells", "result": "30.38% and 30.38 ± 2.93 %"}, {"measurement": "Cell cycle analysis (%) % S", "setting": "HepG-2 cells", "result": "28.31 ± 1.01", "unit": "%"}, {"measurement": "Cell cycle analysis (%) % Sub-G1", "setting": "HepG-2 cells", "result": "1.27 ± 0.17", "unit": "%"}, {"measurement": "increase of caspase-9 level compared to control cells", "setting": "caspase-9; HepG-2, 2.3 μM", "result": 1.74, "unit": "fold"}, {"measurement": "Protein expression (normalized to β-actin) Caspases-9", "setting": "caspase-9; [1]", "result": "1.74 ± 0.20"}, {"measurement": "downregulation of Bcl-2 level", "setting": "Bcl-2; HepG-2, 2.3 μM", "result": "around 3 fold"}, {"measurement": "Protein expression (normalized to β-actin) Bcl-2", "setting": "Bcl-2; [1]", "result": "0.32 ± 0.04"}, {"measurement": "increase of caspase-3 level compared to control cells", "setting": "caspase-3; HepG-2, 2.3 μM", "result": 1.8, "unit": "fold"}, {"measurement": "Protein expression (normalized to β-actin) Caspases-3", "setting": "caspase-3; [1]", "result": "1.85 ± 0.26"}, {"measurement": "cytotoxic activity against cancer HepG-2 cell line more than against normal hepatic cells", "setting": "primary rat hepatocytes", "result": 10, "unit": "fold"}, {"measurement": "IC50", "setting": "MCF-7; read-out: MCF-7 (IC50), MTT, mean ± S.D. of three experiments", "result": "2.8 ± 0.2", "unit": "µM"}, {"measurement": "IC50", "setting": "HepG-2; read-out: HepG-2 (IC50), MTT, mean ± S.D. of three experiments", "result": "2.3 ± 0.2", "unit": "µM"}]}, {"molecule": "Cc1nc2ccccc2n(CC(=O)Nc2ccc(C(=O)Nc3ccc(O)cc3)cc2)c1=O", "note": "[Compound 17c, N-(4-Hydroxyphenyl)-4-(2-(3-methyl-2-oxoquinoxalin-1(2H)-yl)acetamido)benzamide]", "values": [{"measurement": "IC50", "setting": "Human VEGFR-2", "result": "13.9 ± 0.5", "unit": "nM"}]}, {"molecule": "Cc1nc2ccccc2n(CC(=O)Nc2ccc(C(=O)Nc3ccc([N+](=O)[O-])cc3O)cc2)c1=O", "note": "[Compound 17d, N-(2-Hydroxy-4-nitrophenyl)-4-(2-(3-methyl-2-oxoquinoxalin-1(2H)-yl)acetamido)benzamide]", "values": [{"measurement": "IC50", "setting": "Human VEGFR-2", "result": "11.2 ± 0.3", "unit": "nM"}, {"measurement": "IC50", "setting": "MCF-7; Homo sapiens, MCF7, read-out: MCF-7 (IC50, μM)", "result": "35.2 ± 1.6", "unit": "µM"}, {"measurement": "IC50", "setting": "HepG-2; Homo sapiens, HepG2, read-out: HepG-2 (IC50, μM)", "result": "22.4 ± 1.3", "unit": "µM"}]}, {"molecule": "Cc1nc2ccccc2n(CC(=O)Nc2ccc(C(=O)NNC(=O)c3ccccc3O)cc2)c1=O", "note": "[Compound 18, N-(4-(2-(2-Hydroxybenzoyl)hydrazine-1-carbonyl)phenyl)-2-(3-methyl-2-oxoquinoxalin-1(2H)-yl)acetamide]", "values": [{"measurement": "IC50", "setting": "Human VEGFR-2", "result": "11.2 ± 0.2", "unit": "nM"}]}, {"molecule": "CNC(=O)c1cc(Oc2ccc(NC(=O)Nc3ccc(Cl)c(C(F)(F)F)c3)cc2)ccn1", "note": "[Sorafenib, sorafenib, reference compound]", "values": [{"measurement": "cytotoxic activity against cancer HepG-2 cell line more than against normal hepatic cells", "setting": "primary rat hepatocytes", "result": 11, "unit": "fold"}]}]}
